In PMC9064050 (RSC Advances, 2019):
Converted amounts (≈) assume the structure as drawn.

Experiments:
EB–DNA [1] = conditions: at the concentration of 50 μM EB; cited from earlier work
CT-DNA [2] = assay: Nuclease activity by gel electrophoresis in presence of H2O2; assay type: biochemical; conditions: CT-DNA + H2O2, agarose gel
Outline: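 Chemical nuclease assay: CT-DNA with test compound plus H2O2 in Tris–HCl buffer, pH 7.2. Products run on agar gel electrophoresis and imaged under a UV transilluminator. Band migration compared with a DNA + H2O2 control.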

CT-DNA [3] = assay: DNA binding by electronic absorption titration; conditions: Wolfe–Shimmer method; 298 K, pH 7.2
Outline: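 UV-Vis titration at a fixed complex concentration of 100 μM in 5 mM Tris–HCl/50 mM NaCl, pH 7.2, 25 °C. CT-DNA varied 0–150 μM, with [DNA] expressed in base pairs. Kb (Wolfe–Shimmer) taken as the slope-to-intercept ratio of [DNA]/(εa−εf) vs [DNA].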

[4] = biological target: bovine serum albumin (BSA) (Bos taurus, UniProt P02769); assay: BSA binding assay by absorption titration
Sequence of bovine serum albumin (BSA) (P02769 25-607): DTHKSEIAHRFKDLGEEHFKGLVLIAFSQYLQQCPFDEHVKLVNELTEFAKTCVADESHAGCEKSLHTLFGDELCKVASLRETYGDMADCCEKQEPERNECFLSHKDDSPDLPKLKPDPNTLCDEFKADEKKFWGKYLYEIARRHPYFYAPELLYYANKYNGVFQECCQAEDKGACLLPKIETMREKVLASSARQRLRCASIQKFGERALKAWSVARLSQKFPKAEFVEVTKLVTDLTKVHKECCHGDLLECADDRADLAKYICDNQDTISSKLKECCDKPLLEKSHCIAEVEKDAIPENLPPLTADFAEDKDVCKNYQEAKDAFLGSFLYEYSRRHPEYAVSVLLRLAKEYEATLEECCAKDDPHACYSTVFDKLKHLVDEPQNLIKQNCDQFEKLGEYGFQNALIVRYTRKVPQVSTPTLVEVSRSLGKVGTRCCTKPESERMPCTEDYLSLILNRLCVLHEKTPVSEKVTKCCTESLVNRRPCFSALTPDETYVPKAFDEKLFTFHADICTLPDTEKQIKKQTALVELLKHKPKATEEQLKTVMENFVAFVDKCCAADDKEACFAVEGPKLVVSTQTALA

CT-DNA [5] = assay: DNA thermal denaturation by absorption; assay type: binding
EB–DNA [6] = assay: Competitive binding
Outline: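 EB displacement fluorescence titration: CT-DNA 100 μM with EB in 50 mM Tris–HCl/1 mM NaCl buffer (pH 7.2), test compound 0–120 μM. Emission at 610 nm. KSV and Kq from Stern–Volmer (τ0 = 10^−8 s); Kass and n from log(F0−F)/F vs log[Q]; KLB from 1/(F0−F) vs 1/[Q]; KSC and n from Scatchard. Kapp from KEB[EB] = Kapp[compound] at 50% EB-fluorescence loss (KEB = 10^7 M−1, EB 50 μM).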

[7] = DPPH radical scavenging assay; conditions: 240 µM, 517 nm
Outline: (§1)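 Absorbance read at 517 nm (DPPH), 230 nm (hydroxyl), 590 nm (superoxide), 546 nm (nitric oxide) and 700 nm (FRAP). FRAP measures the rise in absorbance from Fe3+→Fe2+ reduction with ferricyanide. IC50 taken from % inhibition vs concentration plots.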

[8] = Hydroxyl radical scavenging assay; conditions: 240 µM, 230 nm
Outline: as §1

[9] = Superoxide scavenging assay; conditions: 240 µM, 590 nm
Outline: as §1

[10] = Nitric oxide scavenging assay; conditions: 240 µM, 546 nm
Outline: as §1

[11] = Ferric reducing antioxidant power; conditions: 240 µM, 700 nm
Outline: as §1

Escherichia coli = assay: Kirby–Bauer agar disc diffusion; assay type: cell-based; conditions: for inhibition%: from zone diameter, eqn (20)
Outline: (§2)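 Kirby–Bauer disc diffusion on Mueller–Hinton agar (pH 7.2, autoclaved 121 °C for 15 min, ~4 mm deep, held 2–8 °C for 24 h). Plates spread with 24 h cultures. 6 mm discs loaded with 20 μL of 100 μM test compound. Bacteria incubated at 37 °C for 48 h; fungi at 22 °C for 7 days. Clear-zone diameter measured by ruler; % inhibition by eqn (20) against 6 mm control.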

[12] = test system: Salmonella enteric serovar typhi; assay: Kirby–Bauer agar disc diffusion; assay type: cell-based; conditions: for inhibition%: eqn (20)
Outline: as §2

[13] = test system: Chromobacterium violaceum; assay: Kirby–Bauer agar disc diffusion; assay type: cell-based; conditions: for inhibition%: eqn (20)
Outline: as §2

Pseudomonas aeruginosa = assay: Kirby–Bauer agar disc diffusion; assay type: cell-based; conditions: for inhibition%: eqn (20)
Outline: as §2

Shigella flexneri = assay: Kirby–Bauer agar disc diffusion; assay type: cell-based; conditions: for inhibition%: eqn (20)
Outline: as §2

Staphylococcus aureus = assay: Kirby–Bauer agar disc diffusion; assay type: cell-based; conditions: for inhibition%: eqn (20)
Outline: as §2

Bacillus cereus = assay: Kirby–Bauer agar disc diffusion; assay type: cell-based; conditions: for inhibition%: eqn (20)
Outline: as §2

Aspergillus niger = assay: Kirby–Bauer agar disc diffusion; assay type: cell-based; conditions: for inhibition%: eqn (20)
Outline: as §2

Candida albicans = assay: Kirby–Bauer agar disc diffusion; assay type: cell-based; conditions: for inhibition%: eqn (20)
Outline: as §2

Mucor indicus = assay: Kirby–Bauer agar disc diffusion; assay type: cell-based; conditions: for inhibition%: eqn (20)
Outline: as §2

human lung cancer (A549) = assay: In vitro anticancer MTT assay; assay type: cell-based; conditions: 50% cell death following 72 h exposure
Outline: (§3)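 MTT viability: cells seeded at 1 × 10^5 per well and incubated 24 h at 37 °C, 5% CO2. Treated with test compound at 10–100 μg mL−1 (from DMSO). Medium removed, wells PBS-washed, RPMI-1640 plus MTT (5 mg mL−1 solution) added for 4 h at 37 °C. Formazan dissolved in DMSO, read at 570 nm. Triplicate wells; IC50 from % viability; cisplatin as reference.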

liver cancer (HepG2) = assay: In vitro anticancer MTT assay; assay type: cell-based, human; conditions: 50% cell death following 72 h exposure
Outline: as §3

breast (MCF-7) = assay: In vitro anticancer MTT assay; assay type: cell-based, human; conditions: 50% cell death following 72 h exposure
Outline: as §3

[14] = test system: normal human dermal fibroblast (NHDF); assay: MTT assay on normal cells; assay type: cell-based; conditions: normal cell line; 50% cell death following 72 h exposure
Outline: as §3

[15] = B = (−)Salmonella enteric serovar typhi
[16] = C = (−)Chromobacterium violaceum

CC[n+]1c(-c2ccccc2)c2cc(N)ccc2c2ccc(N)cc21 [EB, ethidium bromide]
KEB (binding constant of EB to DNA) (EB–DNA [1]): 10^7 M^−1

Oc1ccc(Br)cc1C=NCCN1CCOCC1 [HL, 2-(-(2-morpholinoethylimino)methyl)-4-bromophenol]
DNA cleavage efficacy (CT-DNA [2]): inactive | Kb, WS method (intrinsic DNA binding constant) (CT-DNA [3]): 10000 M⁻¹ | Chromism (%H), hyperchromism ([4]; BSA absorption, pH 7.2, 25 °C): 34.27% | Δλ (nm), bound vs free ([4]; blue-shift of BSA band, pH 7.2, 25 °C): 02 nm | Gibb's free energy change ([4]; from Kapp): -5.595 kcal/mol | Binding constant Kr at 298 K (CT-DNA [5]): 10038 M⁻¹ | KLB (Lineweaver–Burk binding constant) (EB–DNA [6]): 1498 M⁻¹ | KSV (Stern–Volmer binding constant), Method-I (EB–DNA [6]): 4658 M⁻¹ | Kass (association binding constant), Stern–Volmer Method-II (EB–DNA [6]): 1924 M⁻¹ | Apparent binding constant Kapp (EB–DNA [6]; KEB[EB] = Kapp[compound], 50% reduction of EB fluorescence): 269932 M⁻¹ | KSC (Scatchard binding constant) (EB–DNA [6]; Scatchard analysis): 10942 M⁻¹ | % Inhibition, DPPH [7]: 50.64% | % Inhibition, hydroxyl radical [8]: 51.78% | % Inhibition, superoxide [9]: 50.62% | % Inhibition, nitric oxide [10]: 50.20% | % Inhibition, ferric reducing power [11]: 54.29% | diameter of clear zone inhibition (Escherichia coli; A = (−) Escherichia coli, 20 μL of 100 μM per disc, control (DMSO) = 6 mm): 14 mm | inhibition% (Escherichia coli; A = (−) Escherichia coli): 57% | diameter of clear zone inhibition ([12]; B = (−)Salmonella enteric serovar typhi, 20 μL of 100 μM per disc, control 6 mm): 12 mm | inhibition% [12, 15]: 50% | diameter of clear zone inhibition ([13]; C = (−)Chromobacterium violaceum, 20 μL of 100 μM per disc, control 6 mm): 12 mm | inhibition% [13, 16]: 50% | diameter of clear zone inhibition (Pseudomonas aeruginosa; D = (−)Pseudomonas aeruginosa, 20 μL of 100 μM per disc, control 6 mm): 12 mm | inhibition% (Pseudomonas aeruginosa; D = (−)Pseudomonas aeruginosa): 50% | diameter of clear zone inhibition (Shigella flexneri; E = (−)Shigella flexneri, 20 μL of 100 μM per disc, control 6 mm): 17 mm | inhibition% (Shigella flexneri; E = (−)Shigella flexneri): 65% | diameter of clear zone inhibition (Staphylococcus aureus; F = (+)Staphylococcus aureus, 20 μL of 100 μM per disc, control 6 mm): 10 mm | inhibition% (Staphylococcus aureus; F = (+)Staphylococcus aureus): 40% | diameter of clear zone inhibition (Bacillus cereus; G = (+)Bacillus cereus, 20 μL of 100 μM per disc, control 6 mm): 10 mm | inhibition% (Bacillus cereus; G = (+)Bacillus cereus): 40% | diameter of clear zone inhibition (Aspergillus niger; H = Aspergillus niger, 20 μL of 100 μM per disc, control 6 mm): 25 mm | inhibition% (Aspergillus niger; H = Aspergillus niger): 76% | diameter of clear zone inhibition (Candida albicans; I = Candida albicans, 20 μL of 100 μM per disc, control 6 mm): 12 mm | inhibition% (Candida albicans; I = Candida albicans): 50% | diameter of clear zone inhibition (Mucor indicus; J = Mucor indicus, 20 μL of 100 μM per disc, control 6 mm): 17 mm | inhibition% (Mucor indicus; J = Mucor indicus): 65% | IC50 A549 (human lung cancer (A549)): 31.74 µg/mL (≈ 101 µM) | IC50 HepG2 (liver cancer (HepG2)): 27.48 µg/mL (≈ 87.7 µM) | IC50 MCF-7 (breast (MCF-7)): 26.67 µg/mL (≈ 85.2 µM) | IC50 NHDF [14]: 66.72 µg/mL (≈ 213 µM)

CC(=O)N1CCN(c2ccc(OCC3COC(Cn4ccnc4)(c4ccc(Cl)cc4Cl)O3)cc2)CC1 (stereo not shown) [Ketokonazole, ketokonazole]
zone of inhibition at 100 µM (Aspergillus niger; Aspergillus niger, read-out: diameter of clear zone inhibition): 16 mm | inhibition% (Aspergillus niger; H = Aspergillus niger): 63% | zone of inhibition at 100 µM (Candida albicans; Candida albicans, read-out: diameter of clear zone inhibition): 18 mm | inhibition% (Candida albicans; I = Candida albicans): 67% | inhibition% (Mucor indicus; J = Mucor indicus): 67% | zone of inhibition at 100 µM (Mucor indicus; Mucor indicus, read-out: diameter of clear zone inhibition): 18 mm

[H]/N=C(/N)N[C@H]1[C@H](O)[C@@H](O)[C@H](O[C@@H]2O[C@@H](C)[C@](O)(C=O)[C@H]2O[C@@H]2O[C@@H](CO)[C@H](O)[C@@H](O)[C@@H]2NC)[C@@H](N/C(N)=N\[H])[C@@H]1O [Streptomycin, streptomycin]
inhibition% (Escherichia coli; A = (−) Escherichia coli): 75% | zone of inhibition at 100 µM (Escherichia coli; Escherichia coli, read-out: diameter of clear zone inhibition): 24 mm | inhibition% [12, 15]: 77% | zone of inhibition at 100 µM ([12]; Salmonella, TYPHI, read-out: diameter of clear zone inhibition): 26 mm | inhibition% [13, 16]: 75% | zone of inhibition at 100 µM ([13]; Chromobacterium violaceum, read-out: diameter of clear zone inhibition): 24 mm | inhibition% (Pseudomonas aeruginosa; D = (−)Pseudomonas aeruginosa): 71% | zone of inhibition at 100 µM (Pseudomonas aeruginosa; Pseudomonas aeruginosa, read-out: diameter of clear zone inhibition): 21 mm | inhibition% (Shigella flexneri; E = (−)Shigella flexneri): 76% | zone of inhibition at 100 µM (Shigella flexneri; Shigella flexneri, read-out: diameter of clear zone inhibition): 25 mm | inhibition% (Staphylococcus aureus; F = (+)Staphylococcus aureus): 71% | zone of inhibition at 100 µM (Staphylococcus aureus; Staphylococcus aureus, read-out: diameter of clear zone inhibition): 21 mm | zone of inhibition at 100 µM (Bacillus cereus; Bacillus cereus, read-out: diameter of clear zone inhibition): 21 mm | inhibition% (Bacillus cereus; G = (+)Bacillus cereus): 71%
